The nature of experiment [1]: Cytotoxicity against human T24 cells after 48 hrs by SRB binding assay. The experiment is classed as cell-based. The note with it: T-24, 48 h.
The subject of experiment [2] is MCF7. In words: Cytotoxicity against human MCF7 cells after 48 hrs by SRB binding assay. The following applies: MCF7, 48 h. The experiment is classed as functional, cell-based. The essentials: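 Drug-sensitive MCF-7 cells seeded at ~15% confluency and allowed 24 h recovery. Exposed 48 h to graded concentrations. Survival measured by SRB binding as % decrease versus ethanol-vehicle controls, mean of triplicate wells.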

Experiment [3] can be described thus: Cytotoxicity against Pgp overexpressing human NCI/ADR cells after 48 hrs by SRB binding assay. It is filed as functional, cell-based. The note with it: NCI/ADR-RES. The essentials:
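NCI/ADR (Pgp-overexpressing) cells seeded at ~15% confluency and allowed 24 h to attach. Exposed 48 h to graded concentrations, as solubility allowed, without vinblastine. Survival measured by sulforhodamine B binding as % decrease in SRB binding versus ethanol-vehicle controls, mean of three wells per condition.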

The nature of experiment [4]: Cytotoxicity against MRP1 overexpressing human MCF7/VP cells after 48 hrs by SRB binding assay. The experiment is classed as functional, cell-based. The procedure, abridged:
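MCF-7/VP (MRP1-expressing, Pgp-negative) cells seeded at ~15% confluency and allowed 24 h to attach. Exposed 48 h to graded concentrations without vincristine. Survival measured by SRB binding versus ethanol controls.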

The test system of another experiment is NCI/ADR. Nature of the experiment: Inhibition of P-glycoprotein activity assessed as increase in accumulation of [3H]vinblastine in NCI/ADR cells. The experiment is classed as cell-based. The note with it: Homo sapiens.
For experiment [5], the system named is HL-60. In words: Cell cycle arrest in HL60 cells assessed as accumulation in G0/G1 phase at 600 nM. It is filed as functional, Homo sapiens. The essentials:
(§1)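 HL-60 cells exposed 24 or 48 h to drug or ethanol vehicle. Nuclei prepared by detergent-trypsin method: citrate/sucrose/DMSO buffer, trypsin, then trypsin inhibitor plus RNase A, then propidium iodide with spermine, 30 min at 4 °C. Filtered, resuspended, DNA content measured by flow cytometry. Percentages given for G0/G1, S and G2/M. Mean ± SEM.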

In experiment [6] the test system is HL-60. In words: Cell cycle arrest in HL60 cells assessed as accumulation in S phase at 600 nM. It is filed as functional, Homo sapiens. The essentials:
as §1

Experiment [7] deals with HL-60. In words: Cell cycle arrest in HL60 cells assessed as accumulation in […] phase at 600 nM. It is filed as functional, Homo sapiens. The procedure, abridged: as §1
Experiment [8] has as its system MCF7. In words: Growth inhibition of Pgp deficient MCF7 cells expressing MRP1. It is filed as functional, cell-based. The note with it: Homo sapiens. The essentials: (§2)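 NCI/ADR (Pgp-overexpressing) or MCF-7/VP (MRP1-expressing, Pgp-negative) cells were seeded at about 15% confluency and allowed to attach for 24 h. They were then exposed for 48 h to varying compound concentrations, limited by solubility, without added vinca drug. Survival was read by sulforhodamine B binding against ethanol solvent controls. Each value is the mean of three equally treated wells.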

Experiment [9] in a line: Growth inhibition of NCI/ADR cells expressing Pgp/MRP1. The following applies: Homo sapiens, NCI/ADR-RES. The experiment is classed as functional, cell-based. The procedure, abridged:
as §2

Experiment [10] can be described thus: Growth inhibition of Pgp deficient MCF7/VP cells expressing MRP1. It is filed as functional, cell-based. The note with it: Homo sapiens. The essentials:
as §2

For experiment [11], the system named is HL-60. In words: Cell cycle arrest in HL60 cells assessed as accumulation in G0/G1 phase at 80 nM. The experiment is classed as functional, Homo sapiens. The essentials:
as §1

In experiment [12] the test system is HL-60. Nature of the experiment: Cell cycle arrest in HL60 cells assessed as accumulation in S phase at 80 nM. It is filed as functional, Homo sapiens. The procedure, abridged:
as §1

Experiment [13] has as its system HL-60. Nature of the experiment: Cell cycle arrest in HL60 cells assessed as accumulation in […] phase at 80 nM. It is filed as functional, Homo sapiens. The procedure, abridged:
as §1

The subject of the next experiment is A10. In words: Induction of microtubule loss in rat A10 cells at 5 uM after 24 hrs. The experiment is classed as functional, cell-based.
Experiment [14] relates to HL-60. In words: Cell cycle arrest in HL60 cells assessed as accumulation in G0/G1 phase at 200 nM. It is filed as functional, Homo sapiens. The procedure, abridged: as §1
Experiment [15] concerns HL-60. Nature of the experiment: Cell cycle arrest in HL60 cells assessed as accumulation in S phase at 200 nM. The experiment is classed as functional, Homo sapiens. The essentials:
as §1

For experiment [16], the system named is HL-60. In words: Cell cycle arrest in HL60 cells assessed as accumulation in […] phase at 200 nM. It is filed as functional, Homo sapiens. The essentials: as §1

Results on 8 compounds are retold here after ChEMBL document CHEMBL1145421, “Discovery of novel antitumor antimitotic agents that also reverse tumor resistance” (J Med Chem, 2007).

The source made the active and inactive calls. No cut-off for these calls is given here. Bounds are passed on as bounds.

With `COc1ccccc1CCc1cn(Cc2ccccc2)c2nc(N)nc(C)c12`, the IC50 in experiment [1] amounted to 2.5 µM; in the experiment on MCF7 [2] it was 2.3 µM; in experiment [3], 2.7 µM; in [4], 2.6 µM. Besides, the Activity entry in the experiment with NCI/ADR was “Dose-dependent effect”.

For `COc1cccc(CCc2cn(Cc3ccccc3)c3nc(N)nc(C)c23)c1`, the IC50 in experiment [1] was 25 µM; with MCF7 [2], 8 µM; in experiment [3] it was 5.7 µM; in [4] it was 22 µM.

Regarding `COc1cc2c(c(OC)c1OC)-c1ccc(OC)c(=O)cc1[C@@H](NC(C)=O)CC2` [COLCHICINE], the results for the Activity in the experiment on HL-60 [5], in the experiment on HL-60 [6] and in the experiment on HL-60 [7] were 84.1%, 4% and 11.9%, respectively.

Consider `COc1ccc(CCc2cn(Cc3ccccc3)c3nc(N)nc(C)c23)cc1`, for which the IC50 in [1] was found to be 31.7 µM; in the experiment on MCF7 [2], 13 µM; in [3], 21.7 µM; in experiment [4] it was 22.7 µM.

Regarding `CC[C@]1(O)C[C@H]2CN(CCc3c([nH]c4ccccc34)[C@@](C(=O)OC)(c3cc4c(cc3OC)N(C=O)[C@H]3[C@@](O)(C(=O)OC)[C@H](OC(C)=O)[C@]5(CC)C=CCN6CC[C@]43[C@@H]65)C2)C1` [VINCRISTINE], the IC50 with MCF7 [8] worked out at 0.0006 µM; in experiment [9], 0.1 µM; in [10], 0.0093 µM.

For the compound `CC[C@]1(O)C[C@@H]2CN(CCc3c([nH]c4ccccc34)[C@@](C(=O)OC)(c3cc4c(cc3OC)N(C)[C@H]3[C@@](O)(C(=O)OC)[C@H](OC(C)=O)[C@]5(CC)C=CCN6CC[C@]43[C@@H]65)C2)C1` [VINBLASTINE], the IC50 in the experiment with MCF7 [8] was 0.0028 µM; in experiment [9] it was greater than 0.375 µM; in [10], 0.003 µM. Moreover, the Activity with HL-60 [11] is 83.3%; in the experiment on HL-60 [12], 6.6%; in the experiment on HL-60 [13], 10.1%. The result in the experiment on A10 was Active.

Regarding `Cc1nc(N)nc2c1c(CCc1ccccc1)cn2Cc1ccccc1`, the IC50 in experiment [1] came to 12.7 µM; with MCF7 [2], 10.7 µM; in [3], 18.2 µM; in [4], 18.3 µM.

In the case of `CC(=O)O[C@H]1C(=O)[C@@]2(C)[C@H]([C@H](OC(=O)c3ccccc3)[C@]3(O)C[C@H](OC(=O)[C@H](O)[C@@H](NC(=O)c4ccccc4)c4ccccc4)C(C)=C1C3(C)C)[C@]1(OC(C)=O)CO[C@@H]1C[C@@H]2O` [PACLITAXEL], the IC50 worked out at 0.0025 µM in the experiment with MCF7 [8], 2.7 µM in experiment [9] and 0.0028 µM in experiment [10]. The Activity with HL-60 [14] was determined as 67.3%; in the experiment with HL-60 [15], 22.2%; in the experiment with HL-60 [16], 10.5%.
